According to ChEMBL document CHEMBL2074148, “Interaction of human and rat organic anion transporter 2 with various cephalosporin antibiotics” (Eur J Pharmacol, 2003):

T1: Solute carrier family 22 member 7 (Homo sapiens, UniProt Q9Y694)
T1 sequence (Q9Y694 whole entry): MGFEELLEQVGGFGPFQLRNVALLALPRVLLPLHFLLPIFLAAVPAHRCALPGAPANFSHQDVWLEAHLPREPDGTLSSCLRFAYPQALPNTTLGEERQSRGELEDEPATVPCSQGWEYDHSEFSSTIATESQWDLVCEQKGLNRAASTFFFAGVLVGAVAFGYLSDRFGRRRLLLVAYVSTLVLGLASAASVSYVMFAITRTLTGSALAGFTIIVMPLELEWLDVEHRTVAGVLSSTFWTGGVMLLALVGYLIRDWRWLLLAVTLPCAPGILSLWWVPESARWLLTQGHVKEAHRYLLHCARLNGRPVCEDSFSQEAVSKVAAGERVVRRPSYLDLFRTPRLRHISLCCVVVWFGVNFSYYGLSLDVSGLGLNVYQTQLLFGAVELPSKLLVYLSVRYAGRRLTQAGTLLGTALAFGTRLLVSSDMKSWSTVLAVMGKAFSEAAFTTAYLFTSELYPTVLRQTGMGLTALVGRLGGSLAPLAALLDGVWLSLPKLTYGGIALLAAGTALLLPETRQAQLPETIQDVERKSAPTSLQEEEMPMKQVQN

T2: Solute carrier family 22 member 7 (Rattus norvegicus, UniProt Q5RLM2)
T2 sequence (Q5RLM2 whole entry): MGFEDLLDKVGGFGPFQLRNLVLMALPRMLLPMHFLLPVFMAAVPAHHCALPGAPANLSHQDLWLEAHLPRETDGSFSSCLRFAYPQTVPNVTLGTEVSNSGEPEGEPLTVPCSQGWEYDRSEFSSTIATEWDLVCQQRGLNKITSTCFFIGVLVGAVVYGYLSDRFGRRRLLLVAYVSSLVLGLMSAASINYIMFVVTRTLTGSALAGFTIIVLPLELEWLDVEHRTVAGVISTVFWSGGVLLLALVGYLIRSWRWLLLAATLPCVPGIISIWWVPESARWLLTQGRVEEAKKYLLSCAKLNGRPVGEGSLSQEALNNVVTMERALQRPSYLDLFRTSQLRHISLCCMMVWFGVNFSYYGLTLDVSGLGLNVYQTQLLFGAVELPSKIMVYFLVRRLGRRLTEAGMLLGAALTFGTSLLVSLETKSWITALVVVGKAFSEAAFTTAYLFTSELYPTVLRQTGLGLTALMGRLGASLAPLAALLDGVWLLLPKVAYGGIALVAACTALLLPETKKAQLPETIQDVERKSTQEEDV

T3: Organic anion transporter 3 (Homo sapiens, UniProt Q8TCC7)
T3 sequence (Q8TCC7 whole entry): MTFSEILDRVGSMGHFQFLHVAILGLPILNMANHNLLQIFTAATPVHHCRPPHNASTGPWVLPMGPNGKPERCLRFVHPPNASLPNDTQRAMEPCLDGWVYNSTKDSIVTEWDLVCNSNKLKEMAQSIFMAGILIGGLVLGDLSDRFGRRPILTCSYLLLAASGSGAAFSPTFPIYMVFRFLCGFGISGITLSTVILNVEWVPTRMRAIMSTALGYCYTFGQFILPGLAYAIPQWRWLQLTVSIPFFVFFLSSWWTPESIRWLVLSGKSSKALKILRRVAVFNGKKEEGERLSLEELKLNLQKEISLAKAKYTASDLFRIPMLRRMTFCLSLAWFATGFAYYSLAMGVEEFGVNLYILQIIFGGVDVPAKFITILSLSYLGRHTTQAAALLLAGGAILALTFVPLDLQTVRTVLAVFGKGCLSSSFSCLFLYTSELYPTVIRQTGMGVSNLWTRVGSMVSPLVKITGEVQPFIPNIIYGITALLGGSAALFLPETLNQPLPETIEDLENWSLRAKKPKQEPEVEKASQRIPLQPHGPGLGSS

T4: Solute carrier family 22 member 11 (Homo sapiens, UniProt Q9NSA0)
T4 sequence (Q9NSA0 whole entry): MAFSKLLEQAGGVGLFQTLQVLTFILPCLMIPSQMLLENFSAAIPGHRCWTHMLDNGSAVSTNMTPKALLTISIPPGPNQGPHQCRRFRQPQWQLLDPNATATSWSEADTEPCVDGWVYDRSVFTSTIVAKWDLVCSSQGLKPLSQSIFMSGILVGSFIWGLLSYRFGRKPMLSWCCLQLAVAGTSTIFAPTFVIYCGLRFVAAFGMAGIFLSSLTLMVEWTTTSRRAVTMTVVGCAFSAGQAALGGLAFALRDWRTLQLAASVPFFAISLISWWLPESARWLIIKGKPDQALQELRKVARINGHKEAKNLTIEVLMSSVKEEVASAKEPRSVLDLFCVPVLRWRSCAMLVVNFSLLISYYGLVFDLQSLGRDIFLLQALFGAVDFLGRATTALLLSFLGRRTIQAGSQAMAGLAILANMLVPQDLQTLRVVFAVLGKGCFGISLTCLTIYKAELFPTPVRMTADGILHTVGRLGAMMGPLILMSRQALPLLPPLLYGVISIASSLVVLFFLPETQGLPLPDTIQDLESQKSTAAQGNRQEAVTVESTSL


Columns and labels:
Assay type in all cases: functional, cell-based
[1] = molecular target: T1, Solute carrier family 22 member 7; assay: (§1) TP_TRANSPORTER: inhibition of PGF2alpha in OAT2-S2 cells
Summary of the method: (§2)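 S2 cells stably expressing human or rat OAT2, seeded at 1 × 10^5 cells/well and grown for 2 days. Washed, then preincubated 10 min at 37 °C in D-PBS (pH 7.4). Uptake of 50 nM [3H]prostaglandin F2α measured at 37 °C with or without various concentrations of cephalosporin: 20 s for human OAT2, 2 min for rat OAT2. Stopped with ice-cold D-PBS; cells lysed in 0.1 N NaOH; scintillation counting.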

[2] = molecular target: T2, Solute carrier family 22 member 7; assay: as §1; summary of the method: as §2
[3] = molecular target: T3, Organic anion transporter 3; assay: TP_TRANSPORTER: cell viability in OAT3-S2 cells
Summary of the method: (§3)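 S2 cells stably transfected with the human OAT (pcDNA3.1), alongside mock-transfected controls, were seeded at 1 × 10^5 cells/well and cultured for 2 days. Cells were then exposed to 5 mM cephalosporin, with or without 1 mM probenecid, at 33 °C for 24 h. MTT was added for a further 4 h at 33 °C. Cells were solubilized in isopropanol/HCl and OD read at 570 nm (630 nm reference). Four determinations; mean ± S.E.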

[4] = molecular target: T4, Solute carrier family 22 member 11; assay: TP_TRANSPORTER: cell viability in OAT4-S2 cells; summary of the method: as §3
[5] = substrate: CCCCC[C@H](O)/C=C/[C@@H]1[C@@H](C/C=C\CCCC(=O)O)[C@@H](O)C[C@H]1O; assay: TP_TRANSPORTER: uptake in OAT2-S2 cells

Molecule	IC50 [1] [mM]	IC50 [2] [mM]	Activity [3]	Activity [4]	Km [5] [µM]
CO/N=C(\C(=O)N[C@@H]1C(=O)N2C(C(=O)O)=C(COC(C)=O)CS[C@H]12)c1csc(N)n1 [CEFOTAXIME]	4.68	> 5			
O=C(Cc1cccs1)N[C@@H]1C(=O)N2C(C(=O)[O-])=C(C[n+]3ccccc3)CS[C@H]12 [CEPHALORIDINE]	4.48	> 5	substrate []	substrate []	
CC(=O)OCC1=C(C(=O)O)N2C(=O)[C@@H](NC(=O)Cc3cccs3)[C@H]2SC1 [CEPHALOTHIN]	1.41	1.5			
Solute carrier family 22 member 7 (Rattus norvegicus) (protein) MGFEDLLDKVGGFGPFQLRNLVLMALPRMLLPMHFLLPVFMAAVPAHHCALPGAPANLSHQDLWLEAHLPRETDGSFSSCLRFAYPQTVPNVTLGTEVSNSGEPEGEPLTVPCSQGWEYDRSEFSSTIATEWDLVCQQRGLNKITSTCFFIGVLVGAVVYGYLSDRFGRRRLLLVAYVSSLVLGLMSAASINYIMFVVTRTLTGSALAGFTIIVLPLELEWLDVEHRTVAGVISTVFWSGGVLLLALVGYLIRSWRWLLLAATLPCVPGIISIWWVPESARWLLTQGRVEEAKKYLLSCAKLNGRPVGEGSLSQEALNNVVTMERALQRPSYLDLFRTSQLRHISLCCMMVWFGVNFSYYGLTLDVSGLGLNVYQTQLLFGAVELPSKIMVYFLVRRLGRRLTEAGMLLGAALTFGTSLLVSLETKSWITALVVVGKAFSEAAFTTAYLFTSELYPTVLRQTGLGLTALMGRLGASLAPLAALLDGVWLLLPKVAYGGIALVAACTALLLPETKKAQLPETIQDVERKSTQEEDV					0.414

The next lines start with results.

IC50 [1] [mM]	IC50 [2] [mM]	Molecule	Activity [3]	Activity [4]	Km [5] [µM]
1.57	3.18	Cn1nnnc1SCC1=C(C(=O)O)N2C(=O)[C@@H](NC(=O)[C@H](O)c3ccccc3)[C@H]2SC1 [CEFAMANDOLE]			
1.33	1.62	CCN1CCN(C(=O)N[C@@H](C(=O)N[C@@H]2C(=O)N3C(C(=O)O)=C(CSc4nnnn4C)CS[C@H]23)c2ccc(O)cc2)C(=O)C1=O [CEFOPERAZONE]			
